Assay outcomes: PubChem, several laboratories
Sampled rows, rich in hits. Any-hit rate of the full collection: about 2.2%.
AP complement = alternative pathway complement inhibition, orthogonal assay; 62,000 compounds, 0.08% hits; inhibition, % at 5 µM; AID 1235; Human serum alternative complement pathway, LPS-coated ELISA, C3 deposition; tested in compound mixtures;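 active means inhibition above 30% in each of the two pooled mixtures holding the compound, so the lower value exceeds 30%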
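Assay system: human serum alternative complement pathway, C3 deposition on LPS-coated wells; Dosing: 5 µM per compound in ten-compound mixtures; Detection: Anti-C3 ELISA, OD 450 nm; Buffer or medium: Mg2+-EGTA GVB++ buffer containing human serum at 1:15 dilution; Timing: 1 h at 37 °C; Replication: two different pools per compound.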
SF1 activator = activators of human nuclear receptor SF-1; Q13285; AID 522; 65,000 compounds, 1.9% hits; CHO-K1 Gal4-SF-1 LBD luciferase reporter; % increase over DMSO SF-1-specific signal; activation, % at 10 µM;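 active means activation above the mean activation of all tested compounds plus 3 SD, cut at about 50% in these data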
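Compound – one dose, 10 µM compound, 1% DMSO · Test system – transient Gal4-SF-1 LBD reporter, CHO-K1 · Input – 4,000 cells in each well · Read-out basis – percent activation relative to DMSO median and mock-transfected background · Replicates – single measurement per compound · Technique – steady-glow luciferase luminescence, read after 15 min reagent incubation · Timing – 20 h compound treatment, 37 °C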
TNAP act mid DEA = activates human TNAP at intermediate phosphate acceptor concentration; P05186; 64,000 tested, under 10 active; activation factor at 20 µM; purified TNAP, CDP-star luminescence, 100 mM DEA, 30 min; hits give high values; scale: 0 levamisole-inhibited, 1 vehicle-only enzyme;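 active means activation factor of at least 2 at 20 µM, relative to controls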
Ec RNAP inh = blocks E. coli RNA polymerase transcription. P0A8V2. fluorescence transcription assay. inhibition, %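 (tested at 10 µM)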. 62,000 compounds, 0.2% hits; in the data active means inhibition above about 20%
MT1-MMP txn act = MT1-MMP promoter transcription activation | 86,000 compounds, 0.16% hits | HT1080 MT1-MMP promoter luciferase reporter, luminescence, overnight; hits give high values | activation factor at 10 µM;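 active means activation factor of at least 2 for MT1-MMP transcription at 10 µM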
RORA act = activators of human nuclear receptor RORA; P35398; CHO-K1 Gal4-RORA LBD luciferase reporter, luminescence; percent increase over mock-subtracted basal signal; activation, % at 10 µM; 65,000 compounds, 1.5% hits;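 active means activation above the mean of all tested compounds plus 3 SD, cut at about 49% in these data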
Each line names hits and unclear results; the compound was inactive in the other large screens.

Cc1csc(NC(=O)c2cc3c(s2)CCCCC3)n1	none (no result: AP complement, SF1 activator, TNAP act mid DEA, Ec RNAP inh, RORA act)
Cc1ccc(-n2c(C)cc(C(=O)CSc3n[nH]c(N)n3)c2C)cc1	none (no result: AP complement, SF1 activator, TNAP act mid DEA, Ec RNAP inh, RORA act)
O=C(Nc1ccc2c(c1)OCO2)c1c(Cl)nc2sccn12	SF1 activator 66.1
Cc1nc2ccccc2c(=O)n1/N=C/c1ccccn1	SF1 activator 50.1
O=C(NCCN1CCOCC1)c1noc2c1CCc1ccccc1-2	RORA act 77
O=C(CCn1cccc1)NCc1ccc(Cl)cc1	none
c1ccc(Nc2nc3ccccc3[nH]2)nc1	SF1 activator 54.7, RORA act 78.6
CN1CCN(C(=O)c2cccc(COc3cc(Cl)ccc3Cl)c2)CC1	SF1 activator 69.3 (no result: AP complement, TNAP act mid DEA, Ec RNAP inh)
Nc1c(C(=O)NC2CCCCC2)nsc1C(=O)OCC(=O)NC1CCCCC1	none
COc1ccccc1OCc1nc2ccccc2[nH]1	SF1 activator 53, RORA act 54
CC(=O)c1cccc2c(O)c(C3=Nc4ccccc4C3=O)[nH]c12	MT1-MMP txn act 2.3 (no result: AP complement, SF1 activator, TNAP act mid DEA, Ec RNAP inh, RORA act)
CCC(=O)N/C(N)=N/c1nc(C)c2cc(OC)ccc2n1	RORA act 68.6
COc1ccccc1N1CCN(c2ncnc3c2oc2ccccc23)CC1	AP complement 33, RORA act 56
CCN(CC)c1ccc2c(c1)C(=O)N(C)C2=O	none
O=C(Nc1cccc(O)c1)c1cnn2cccnc12	none (no result: AP complement, SF1 activator, TNAP act mid DEA, Ec RNAP inh, RORA act)
Nc1n[nH]c(-c2ccccc2)n1	none (no result: AP complement, SF1 activator, TNAP act mid DEA, Ec RNAP inh, RORA act)
CC(C)NC(=O)COc1ccc(Cl)cc1Cl	none (no result: AP complement, SF1 activator, TNAP act mid DEA, Ec RNAP inh, RORA act)
CSCC[C@H](NC(=O)c1nn(C)c(=O)c2ccccc12)c1nc2ccccc2[nH]1	none (no result: AP complement, SF1 activator, TNAP act mid DEA, Ec RNAP inh, RORA act)
CC(=O)Nc1cccc(-c2nnc(SCC(=O)n3c4c(c5ccccc53)CCCC4)n2C)c1	none (no result: AP complement, SF1 activator, TNAP act mid DEA, Ec RNAP inh, RORA act)
CCC1=C2CC[C@H]3C(=O)NC(=O)[C@H]3[C@H]2[C@@]2(Cc3ccccc3)C(=NCc3ccccc3)OC(=O)N2C1=O	none (no result: AP complement, SF1 activator, TNAP act mid DEA, Ec RNAP inh, RORA act)
Cc1cccc(OCC(=O)N(C)CCc2ccccn2)c1	none (no result: AP complement, SF1 activator, TNAP act mid DEA, Ec RNAP inh, RORA act)
Cc1cc(-c2cc(N)n(-c3ccccc3)n2)c(C)n1C1CCCC1	MT1-MMP txn act 2
CCCCn1nnnc1NCc1ccc(N(CC)CC)cc1	none (no result: AP complement, SF1 activator, TNAP act mid DEA, Ec RNAP inh, RORA act)
O=C(O)C1C2C=CC(C2)C1C(=O)NCCc1ccccc1 (stereo not drawn)	none
CSc1nc2ccc(NS(=O)(=O)c3ccc4c(c3)OCCO4)cc2s1	none
COC(=O)C1=C(CCc2ccccc2)NC(=O)NC1c1cccc([N+](=O)[O-])c1 (stereo not drawn)	none (no result: AP complement, SF1 activator, TNAP act mid DEA, Ec RNAP inh, RORA act)
CC(=O)c1sc(Nc2nc3ccc(F)cc3s2)nc1C	SF1 activator 53
CCOC(=O)c1sc(NC(=O)c2cccs2)cc1C	none
c1cncc(Nc2nc(-c3cccs3)cs2)c1	SF1 activator 76.3, RORA act 58.9
Cc1noc(C(=O)Nc2ccc3c(c2)OCO3)c1Cl	SF1 activator 60.6, RORA act 65.0
COc1cccc(Cn2c(-c3nonc3N)nc3ccccc32)c1	SF1 activator 62.3
Cc1c(NC(=O)C23CC4CC(CC(C)(C4)C2)C3)c(=O)n(-c2ccccc2)n1C	MT1-MMP txn act 2
O=C(CNc1ccccc1)Nc1ccc(F)cc1	SF1 activator 61
COc1cccc2cc(-c3cn4cccc(C)c4n3)c(=O)oc12	SF1 activator 52.8
Cc1ccc(C(=O)CSc2ccccn2)cc1	SF1 activator 84
Cc1cccc(N2CCN(C(=O)CCCSc3nc4ccccc4[nH]3)CC2)c1C	none (no result: AP complement, SF1 activator, TNAP act mid DEA, Ec RNAP inh, RORA act)
CC1=C(C(=O)OCC(Br)(Br)Br)C(c2cccc3ccccc23)NC(=O)N1CCCC(=O)O (stereo not drawn)	none (no result: AP complement, SF1 activator, TNAP act mid DEA, Ec RNAP inh, RORA act)
CC(=O)NC1CCN(C(=O)N2CCCC2)CC1	AP complement 37.2
COc1cc(C(=O)OCC(=O)c2cc(C)n(C)c2C)cc(OC)c1OC	SF1 activator 52
O=C(Nc1ccc2c(c1)OCO2)c1cnn2cccnc12	SF1 activator 70.3, RORA act 61.4
C=CCNc1ncnc2c1cnn2-c1ccc(OC)cc1	none (no result: MT1-MMP txn act)
CCOC(=O)C1CCN(S(=O)(=O)C(F)(F)c2nc3ccccc3s2)CC1	RORA act 71
CCCNC(=O)c1ccc(-c2nc3ccccc3s2)s1	none (no result: AP complement, SF1 activator, TNAP act mid DEA, Ec RNAP inh, RORA act)
COc1ccc(CCN2C(=O)CC(N3CCOCC3)C2=O)cc1OC (stereo not drawn)	none (no result: AP complement, SF1 activator, TNAP act mid DEA, Ec RNAP inh, RORA act)
CCc1ccc(C2(O)CC(C(F)(F)F)=NN2C(=O)Cc2ccc([N+](=O)[O-])cc2)cc1 (stereo not drawn)	MT1-MMP txn act 2 (no result: AP complement, SF1 activator, TNAP act mid DEA, Ec RNAP inh, RORA act)
c1ccc(-n2ncc3c(NCc4cccs4)ncnc32)cc1	SF1 activator 51.1
O=C(CSc1nnc(-c2cccnc2)o1)Nc1ccccn1	SF1 activator 75.7
CC(=O)Nc1ccc(-c2cn3ccsc3n2)cc1	none
c1ccc(Nc2nc(-c3ccncc3)cs2)cc1	none (no result: AP complement, SF1 activator, TNAP act mid DEA, Ec RNAP inh, RORA act)
c1ccc(Cc2nnc(-c3ccccc3)o2)cc1	RORA act 50.5 (no result: Ec RNAP inh)
COc1ccc2nc3sc(C(=O)NCc4cccs4)c(N)c3cc2c1	SF1 activator 74
CCN(C(=O)c1ccco1)c1nnc(-c2ccc(OC)cc2)s1	none (no result: AP complement, SF1 activator, TNAP act mid DEA, Ec RNAP inh, RORA act)
COc1cc(N2CCCC2)c(OC)cc1/C=c1/sc2nc3ccccc3n2c1=O	SF1 activator 54 (no result: AP complement)
CCn1c(SCc2nc3ccccc3s2)nnc1-c1ccccc1	none (no result: AP complement, SF1 activator, TNAP act mid DEA, Ec RNAP inh, RORA act)
Cc1ccccc1NCC(=O)N/N=C/C(Br)=C/c1ccccc1	none (no result: AP complement, SF1 activator, TNAP act mid DEA, Ec RNAP inh, RORA act)
Cn1c(C(=O)NCC2CCCO2)cc2oc3ccccc3c21 (stereo not drawn)	SF1 activator 49.7, RORA act 59.0
CCOC(=O)C1=C(C)N(CCCC(=O)O)C(=O)NC1c1ccccc1OS(=O)(=O)c1ccc2ccccc2c1 (stereo not drawn)	none (no result: AP complement, SF1 activator, TNAP act mid DEA, Ec RNAP inh, RORA act)
CCc1c2c(nc3ccc(OC)cc13)OC(CC)C2 (stereo not drawn)	none (no result: AP complement, SF1 activator, TNAP act mid DEA, Ec RNAP inh, RORA act)
CC(OC(=O)c1cc(=O)[nH]c2ccccc12)c1ccccc1 (stereo not drawn)	none
O=C1CC(c2cccs2)Sc2nc3ccccc3n21 (stereo not drawn)	SF1 activator 80
COc1ccc(C(=O)Nc2nc3ccccc3[nH]2)cc1OC	SF1 activator 50
Cn1c(-n2c(CCN3C(=O)c4ccccc4C3=O)nc3ccccc3c2=O)nc2ccccc21	RORA act 57.1
CCOC(=O)c1sc(NC(=O)c2ccc(Br)o2)cc1C	SF1 activator 68.9, RORA act 69.2
N/C(=N\OC(=O)c1ccco1)c1ccccc1	MT1-MMP txn act 2 (no result: AP complement, SF1 activator, TNAP act mid DEA, Ec RNAP inh, RORA act)
Cc1ccc2nc3ccc(N4CCCC4)nn3c(=O)c2c1	RORA act 53.6
CNC(=O)NC(=O)CSc1nc2ccccc2n1CCOC	none (no result: AP complement, SF1 activator, TNAP act mid DEA, Ec RNAP inh, RORA act)
